From ChEMBL document CHEMBL3352259, “Benzimidazole--ibuprofen/mesalamine conjugates: potential candidates for multifactorial diseases” (Eur J Med Chem, 2015) come the findings set out here.

The structures appear in SMILES notation.

Data set [1] concerns Mus musculus. The experiment in a line: Immunomodulatory activity in albino mouse assessed as change in carbon clearance index at 150 umol/kg, po for 5 days followed by carbon ink challenge. In kind it is functional. A digest of the protocol: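 Albino mice (18-22 g), 6 per group, 150 µmol/kg p.o. daily for 5 days (control 0.5% SCMC, 0.3 mL). Carbon ink suspension (10 µL/g) given via tail vein 48 h later. Retro-orbital blood at 3 and 15 min, 25 µL into 2 mL 0.1% Na2CO3, OD read. K = (ln OD1 − ln OD2)/12. Mean ± SD.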

Data set [2] relates to Rattus norvegicus. In words: Antioxidant activity in Wistar rat assessed as GSH level measured per 100 mg of protein at 150 umol/kg, po administered for 3 days measured on day 4 (reference value: 184.10 +/- 4.19 umol). In kind it is functional.
In data set [3] the test system is Rattus norvegicus. In words: Gastrointestinal toxicity in Wistar rat assessed as ulcer index at 150 umol/kg, po administered for 3 days measured on day 4 (reference value: 0.33 +/-0.20). In kind it is organism-based. Particulars: in vivo, 72 h.
Data set [4] concerns Rattus norvegicus. The experiment in a line: Antioxidant activity in Wistar rat assessed as catalase level measured per mg of protein at 150 umol/kg, po administered for 3 days measured on day 4 (reference value: 22.14 +/- 1.19 umol). In kind it is functional.
Data set [5] concerns Rattus norvegicus. In words: Antiinflammatory activity against carrageenan-induced ip dosed Wistar rat paw edema model assessed as inhibition of edema administered 30 mins prior to carrageenan challenge measured after 60 mins. In kind it is functional. In outline:
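Wistar rats (150-200 g, either sex), 150 µmol/kg i.p. 30 min before subplantar carrageenan; vehicle control 0.5% SCMC. Paw volume read at 0, 30, 60, 120, 180 min. % oedema inhibition = 100 − [(treated paw volume/control paw volume) × 100].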
(The carrageenan paw model is a standard test of acute inflammation.)

For data set [6], the system named is Rattus norvegicus. The experiment in a line: Antioxidant activity in Wistar rat assessed as thiobarbituric acid reactive substance level measured per mg of protein at 150 umol/kg, po administered for 3 days measured on day 4 (reference value: 3.72 +/- 00.23 nmol). In kind it is functional.
Data set [7] deals with Mus musculus. In words: Immunomodulatory activity in albino mouse assessed as change in humoral antibody titre at 150 umol/kg, po for 7 days followed by sheep RBC challenge measured on day 14. In kind it is functional. In outline:
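Albino mice, 6 per group, 150 µmol/kg p.o. for 7 days. On day 7, challenged i.p. with 0.1 mL sheep RBC suspension (about 1×10^8 cells per 0.1 mL, saline-washed). Retro-orbital blood taken on day 14, serum separated at 2500 rpm for 10 min, and antibody titre determined by microtitre haemagglutination. Mean ± SD.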

Regarding `CC(C)Cc1ccc(C(C)c2nc3ccccc3[nH]2)cc1` (stereo not drawn), the Activity in the data set on Mus musculus [1] is above 100%; in the data set with Rattus norvegicus [2], 158.6 µmol; in the data set with Rattus norvegicus [4], 18.26 µmol; with Rattus norvegicus [6], 5.9 nmol; in the data set with Mus musculus [7], 57.6%. In addition, in the data set on Rattus norvegicus [3], the UI amounted to 0.92. For the same molecule, the “inhibition (INH)” value with Rattus norvegicus [5] stood at 57.1%.

For the molecule `CC(C)Cc1ccc(C(C)c2nc3ccc([N+](=O)[O-])cc3[nH]2)cc1` (stereo not drawn), the Activity in the data set on Mus musculus [1] turned out to be 29.4%; in the data set on Mus musculus [7], 19.2%. Moreover, the “inhibition (INH)” value with Rattus norvegicus [5] is given as 38%.

Take `Cc1ccc2nc(C(C)c3ccc(CC(C)C)cc3)[nH]c2c1` (stereo not drawn): the Activity with Mus musculus [1] worked out at 70.5%; in the data set with Mus musculus [7] it was 38.4%. In addition, the “inhibition (INH)” value with Rattus norvegicus [5] is on record as 58%.

With `COc1ccc2nc(C(C)c3ccc(CC(C)C)cc3)[nH]c2c1` (stereo not drawn), the Activity with Mus musculus [1] is listed as 52.9%; in the data set on Mus musculus [7], 42.3%. In addition, in the data set on Rattus norvegicus [5], the “inhibition (INH)” value is on record as 64.7%.

Turning to `CC(C)Cc1ccc(C(C)c2nc3ccc(C(=O)c4ccccc4)cc3[nH]2)cc1` (stereo not drawn), the Activity in the data set with Mus musculus [1] was above 100%; with Rattus norvegicus [2], 131.5 µmol; in the data set on Rattus norvegicus [4], 14.12 µmol; in the data set with Rattus norvegicus [6], 11.28 nmol; with Mus musculus [7], 61.5%. The UI in the data set with Rattus norvegicus [3] was 0.7. In the data set on Rattus norvegicus [5], the “inhibition (INH)” value stood at 68.1%.

Regarding `Nc1ccc(O)c(-c2nc3ccccc3[nH]2)c1`, the Activity was above 100% with Mus musculus [1]; 178.18 µmol in the data set on Rattus norvegicus [2]; 18.78 µmol in the data set with Rattus norvegicus [4]; 5.47 nmol with Rattus norvegicus [6]; 61.5% in the data set on Mus musculus [7]. For the same molecule, in the data set on Rattus norvegicus [3], the UI worked out at 0.58. Also, the “inhibition (INH)” value with Rattus norvegicus [5] is 54.6%.

For `Nc1ccc(O)c(-c2nc3ccc([N+](=O)[O-])cc3[nH]2)c1`, the results for the Activity in the data set on Mus musculus [1] and in the data set with Mus musculus [7] were 41.2% and 23%, respectively. In addition, the “inhibition (INH)” value in the data set on Rattus norvegicus [5] was 42.9%.

Turning to `Cc1ccc2nc(-c3cc(N)ccc3O)[nH]c2c1`, the Activity is reported as 58.8% in the data set on Mus musculus [1] and 42.3% in the data set with Mus musculus [7]. Moreover, in the data set with Rattus norvegicus [5], the “inhibition (INH)” value came to 52.4%.

`COc1ccc2nc(-c3cc(N)ccc3O)[nH]c2c1`: the results for the Activity with Mus musculus [1] and in the data set on Mus musculus [7] were 70.5% and 46.2%, respectively. Also, the “inhibition (INH)” value with Rattus norvegicus [5] amounted to 55.7%.

`Nc1ccc(O)c(-c2nc3ccc(C(=O)c4ccccc4)cc3[nH]2)c1`: the Activity is above 100% in the data set on Mus musculus [1]; 153.38 µmol in the data set on Rattus norvegicus [2]; 16.94 µmol in the data set on Rattus norvegicus [4]; 8.95 nmol with Rattus norvegicus [6]; 69.2% in the data set with Mus musculus [7]. Further, the UI in the data set with Rattus norvegicus [3] is 1.1. For the same molecule, the “inhibition (INH)” value with Rattus norvegicus [5] worked out at 62.6%.

Take `CC(C)Cc1ccc(C(C)C(=O)Nc2nc3ccccc3[nH]2)cc1` (stereo not drawn): the Activity with Mus musculus [1] was found to be 76.4%; in the data set with Mus musculus [7], 38.4%. Further, in the data set with Rattus norvegicus [5], the “inhibition (INH)” value is listed as 53.8%.

`CC(C)Cc1ccc(C(C)C(=O)Nc2nc3ccc([N+](=O)[O-])cc3[nH]2)cc1` (stereo not drawn): the values for the Activity with Mus musculus [1] and in the data set on Mus musculus [7] were 23.5% and 15.3%, respectively. In addition, the “inhibition (INH)” value in the data set with Rattus norvegicus [5] was determined as 34.3%.

As for `Cc1ccc2nc(NC(=O)C(C)c3ccc(CC(C)C)cc3)[nH]c2c1` (stereo not drawn), the values for the Activity in the data set on Mus musculus [1] and in the data set with Mus musculus [7] were 47.1% and 23.1%, respectively. The “inhibition (INH)” value in the data set with Rattus norvegicus [5] is 54.1%.

Regarding `COc1ccc2nc(NC(=O)C(C)c3ccc(CC(C)C)cc3)[nH]c2c1` (stereo not drawn), the Activity is 52.9% in the data set with Mus musculus [1] and 26.9% with Mus musculus [7]. Moreover, the “inhibition (INH)” value in the data set on Rattus norvegicus [5] was determined as 55.3%.

Regarding `CC(C)Cc1ccc(C(C)C(=O)Nc2nc3ccc(C(=O)c4ccccc4)cc3[nH]2)cc1` (stereo not drawn), the results for the Activity in the data set on Mus musculus [1] and in the data set on Mus musculus [7] were 64.7% and 42.3%, respectively. Also, in the data set with Rattus norvegicus [5], the “inhibition (INH)” value stood at 60.1%.

In the case of `Nc1ccc(O)c(C(=O)Nc2nc3ccccc3[nH]2)c1`, the Activity in the data set on Mus musculus [1] is on record as -29.4%; with Mus musculus [7], -34.6%. Further, the “inhibition (INH)” value with Rattus norvegicus [5] is 50%.

As for `Nc1ccc(O)c(C(=O)Nc2nc3ccc([N+](=O)[O-])cc3[nH]2)c1`, the Activity with Mus musculus [1] was -41.1%; in the data set on Rattus norvegicus [2], 127.32 µmol; with Rattus norvegicus [4], 11.87 µmol; in the data set with Rattus norvegicus [6], 11.98 nmol; in the data set with Mus musculus [7], -50%. In addition, the UI in the data set on Rattus norvegicus [3] was 0.4. In addition, the “inhibition (INH)” value in the data set on Rattus norvegicus [5] was found to be 36.9%.

With `Cc1ccc2nc(NC(=O)c3cc(N)ccc3O)[nH]c2c1`, the results for the Activity with Mus musculus [1] and in the data set with Mus musculus [7] were -35.2% and -38.4%, respectively. Also, the “inhibition (INH)” value in the data set with Rattus norvegicus [5] was determined as 48.8%.

For `COc1ccc2nc(NC(=O)c3cc(N)ccc3O)[nH]c2c1`, the Activity with Mus musculus [1] is recorded as -29.4%; in the data set with Mus musculus [7] it was -34.6%. Further, in the data set with Rattus norvegicus [5], the “inhibition (INH)” value is listed as 50%.

Regarding `Nc1ccc(O)c(C(=O)Nc2nc3ccc(C(=O)c4ccccc4)cc3[nH]2)c1`, the Activity with Mus musculus [1] is recorded as -17.6%; with Mus musculus [7] it was -26.9%. The “inhibition (INH)” value with Rattus norvegicus [5] stood at 52.1%.

In the case of `CC(C)Cc1ccc(C(C)C(=O)O)cc1` (stereo not drawn) [IBUPROFEN], in the data set with Rattus norvegicus [5], the “inhibition (INH)” value was 53.8%.

As to `COc1ccc2c(c1)c(CC(=O)O)c(C)n2C(=O)c1ccc(Cl)cc1` [INDOMETHACIN], the Activity was 85.2 µmol in the data set with Rattus norvegicus [2], 7.79 µmol in the data set on Rattus norvegicus [4] and 30.41 nmol in the data set with Rattus norvegicus [6]. The UI in the data set on Rattus norvegicus [3] is recorded as 3.17.

Take `c1ccc([C@H]2CN3CCSC3=N2)cc1` [LEVAMISOLE]: the Activity in the data set on Mus musculus [1] was found to be 88.2%; in the data set with Mus musculus [7] it was 65.3%.

Regarding `Nc1ccc(O)c(C(=O)O)c1` [MESALAMINE], the “inhibition (INH)” value in the data set on Rattus norvegicus [5] stood at 50%.
